Here are results for 4 molecules from ChEMBL document CHEMBL3526053, “Species-dependent uptake of glycylsarcosine but not oseltamivir in Pichia pastoris expressing the rat, mouse, and human intestinal peptide transporter PEPT1” (Drug Metab Dispos, 2012).

Series [1] concerns PEPT1. The series can be described thus: Drug uptake in Xenopus laevis oocytes expressing salmon PEPT1 measured at pH 6.5 and -60 mV by two-electrode voltage-clamp electrophysiology. It is filed as ADME, cell-based. To be noted: salmonidae, Xenopus laevis oocytes expressing salmon PEPT1, pH 6.5.
The subject of series [2] is PEPT1. The experiment in a line: Drug uptake in CHO cells expressing pig PEPT1 measured at pH 6. The format is ADME, cell-based, Sus scrofa. To be noted: CHO cells expressing pig PEPT1, pH 6.
In series [3] the test system is PEPT1. The experiment in a line: Drug uptake in Xenopus laevis oocytes expressing sheep PEPT1 measured at pH 5.5 and -60 mV by two-electrode voltage-clamp electrophysiology. To be noted: Xenopus laevis oocytes expressing sheep PEPT1, pH 5.5. It is filed as ADME, cell-based, Ovis aries. A general note: Two-electrode voltage clamp is typically applied to oocytes expressing channels or transporters.

Series [4] deals with PEPT1. The experiment in a line: Drug uptake in CHO cells expressing chicken PEPT1 measured at pH 6. The format is ADME, cell-based, Gallus gallus. The settings on record: CHO cells expressing chicken PEPT1, pH 6.
Series [5] concerns PEPT1. The experiment in a line: Ratio of Km for human recombinant PEPT1 expressed in Pichia pastoris GS115 to Km for mouse recombinant PEPT1 expressed in Pichia pastoris GS115. The format is ADME. To be noted: not told.
In series [6] the target is T1, Solute carrier family 15 member 1 (Oryctolagus cuniculus, UniProt P36836).
T1 sequence (P36836 whole entry): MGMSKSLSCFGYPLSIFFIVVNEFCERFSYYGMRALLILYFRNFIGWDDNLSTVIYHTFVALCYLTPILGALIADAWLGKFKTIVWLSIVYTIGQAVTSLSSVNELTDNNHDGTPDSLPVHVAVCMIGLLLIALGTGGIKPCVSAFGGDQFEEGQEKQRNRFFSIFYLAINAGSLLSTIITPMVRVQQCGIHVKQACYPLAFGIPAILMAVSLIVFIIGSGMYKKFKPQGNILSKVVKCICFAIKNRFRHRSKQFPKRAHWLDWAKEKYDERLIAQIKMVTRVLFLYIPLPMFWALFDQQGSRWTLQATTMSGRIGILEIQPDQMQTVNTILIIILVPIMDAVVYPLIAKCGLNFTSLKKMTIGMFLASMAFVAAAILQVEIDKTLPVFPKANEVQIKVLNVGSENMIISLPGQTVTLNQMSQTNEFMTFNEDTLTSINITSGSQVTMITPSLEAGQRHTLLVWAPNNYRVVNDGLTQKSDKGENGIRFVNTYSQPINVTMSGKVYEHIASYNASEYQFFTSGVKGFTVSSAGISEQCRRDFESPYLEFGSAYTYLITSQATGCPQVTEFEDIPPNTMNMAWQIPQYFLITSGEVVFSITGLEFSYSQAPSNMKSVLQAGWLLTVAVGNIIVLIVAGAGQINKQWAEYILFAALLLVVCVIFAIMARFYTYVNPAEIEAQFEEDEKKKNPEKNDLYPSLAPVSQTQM
The series can be described thus: Drug uptake in Xenopus laevis oocytes expressing rabbit PEPT1 measured at pH 5.5 and -60 mV by two-electrode voltage-clamp electrophysiology. It is filed as ADME, cell-based.

Series [7] relates to PEPT1. The experiment in a line: Drug uptake in human HeLa cells expressing monkey PEPT1 measured at pH 6. To be noted: rhesus monkey, HeLa cells expressing monkey PEPT1, pH 6. It is filed as ADME, cell-based, Macaca mulatta.
Series [8] can be described thus: Ratio of Km for human recombinant PEPT1 expressed in Pichia pastoris GS115 to Km for rat recombinant PEPT1 expressed in Pichia pastoris GS115. It is filed as ADME.
The test system of series [9] is PEPT1. The series can be described thus: Drug uptake in Xenopus laevis oocytes expressing chicken PEPT1 measured at pH 6 and -60 mV by two-electrode voltage-clamp electrophysiology. It is filed as ADME, cell-based, Gallus gallus. The settings on record: Xenopus laevis oocytes expressing chicken PEPT1, pH 6.
Substrate in series [10]: CN(CC(=O)O)C(=O)CN
The series can be described thus: Drug uptake in Xenopus laevis oocytes expressing rat PEPT1 measured at pH 6. It is filed as ADME, cell-based.

Substrate in series [11]: CN(CC(=O)O)C(=O)CN
The series can be described thus: Activity at rat recombinant PEPT1 expressed in Pichia pastoris GS115 after 30s by dual-channel liquid scintillation counting analysis. It is filed as ADME. An outline of the steps:
(§1)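 [3H]GlySar concentration series 0.005-10 mM, 30-s uptake at 24°C in 100 mM potassium phosphate pH 6.5. Cells come from His+Mut+ GS115 transformants induced 20-24 h in methanol medium. Uptake is normalised to OD600. Data are fitted to Michaelis-Menten plus a first-order nonsaturable term (Kd), weighting unity. Parameters are mean ± SE (n=9).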

Substrate in series [12]: CN(CC(=O)O)C(=O)CN
The experiment in a line: Activity at human recombinant PEPT1 expressed in Pichia pastoris GS115 after 30s by dual-channel liquid scintillation counting analysis. It is filed as ADME. An outline of the steps:
as §1

Substrate in series [13]: CN(CC(=O)O)C(=O)CN
The series can be described thus: Drug uptake in human HeLa cells expressing human PEPT1 measured at pH 6. The format is ADME, cell-based.

Substrate in series [14]: CN(CC(=O)O)C(=O)CN
The experiment in a line: Drug uptake in Xenopus laevis oocytes expressing mouse PEPT1 measured at pH 5.5 and -60 mV by two-electrode voltage-clamp electrophysiology. The format is ADME, cell-based.

Substrate in series [15]: CN(CC(=O)O)C(=O)CN
The series can be described thus: Activity at mouse recombinant PEPT1 expressed in Pichia pastoris GS115 after 30s by dual-channel liquid scintillation counting analysis. It is filed as ADME. The gist of the method:
as §1

Non-standard residues stand in square brackets, D forms with d. Residues, ends and D or L forms follow the SMILES beside them. Sar = CNCC(=O)O

In the case of `CN(CC(=O)O)C(=O)CN` [GLYCYLSARCOSINE] (H-Gly-[Sar]-OH), the Km (as a rule, the concentration of substrate that gives half-maximal velocity) amounted to 500 µM in the series with PEPT1 [1]; 940 µM in the series on PEPT1 [2]; 610 µM with PEPT1 [3]; 2600 µM in the series with PEPT1 [4]; 1900 µM in [6]; 350 µM with PEPT1 [7]. In addition, the Michaelis-Menten constant (Km) with PEPT1 [9] was 470 µM. Moreover, the selectivity ratio in the series with PEPT1 [5] was 2.9. For the same molecule, in series [8], the Ratio is listed as 5.4.

B1: Solute carrier family 15 member 1 (Rattus norvegicus) (protein)
chain: MGMSKSRGCFGYPLSIFFIVVNEFCERFSYYGMRALLVLYFRNFLGWDDDLSTAIYHTFVALCYLTPILGALIADSWLGKFKTIVSLSIVYTIGQAVISVSSINDLTDHDHDGSPNNLPLHVALSMIGLALIALGTGGIKPCVSAFGGDQFEEGQEKQRNRFFSIFYLAINAGSLLSTIITPILRVQQCGIHSQQACYPLAFGVPAALMAVALIVFVLGSGMYKKFQPQGNIMGKVAKCIRFAIKNRFRHRSKAFPKRNHWLDWAKEKYDERLISQIKIMTKVMFLYIPLPMFWALFDQQGSRWTLQATTMTGKIGTIEIQPDQMQTVNAILIVIMVPIVDAVVYPLIAKCGFNFTSLKKMTVGMFLASMAFVVAAIVQVEIDKTLPVFPSGNQVQIKVLNIGNNDMAVYFPGKNVTVAQMSQTDTFMTFDVDQLTSINVSSPGSPGVTTVAHEFEPGHRHTLLVWGPNLYRVVKDGLNQKPEKGENGIRFVSTLNEMITIKMSGKVYENVTSHSASNYQFFPSGQKDYTINTTEIAPNCSSDFKSSNLDFGSAYTYVIRSRASDGCLEVKEFEDIPPNTVNMALQIPQYFLLTCGEVVFSVTGLEFSYSQAPSNMKSVLQAGWLLTVAIGNIIVLIVAEAGHFDKQWAEYVLFASLLLVVCIIFAIMARFYTYINPAEIEAQFDEDEKKKGVGKENPYSSLEPVSQTNM
In the case of B1, the Km was found to be 240 µM in [10] and 160 µM in [11].

B2: Solute carrier family 15 member 1 (Homo sapiens) (protein)
chain: MGMSKSHSFFGYPLSIFFIVVNEFCERFSYYGMRAILILYFTNFISWDDNLSTAIYHTFVALCYLTPILGALIADSWLGKFKTIVSLSIVYTIGQAVTSVSSINDLTDHNHDGTPDSLPVHVVLSLIGLALIALGTGGIKPCVSAFGGDQFEEGQEKQRNRFFSIFYLAINAGSLLSTIITPMLRVQQCGIHSKQACYPLAFGVPAALMAVALIVFVLGSGMYKKFKPQGNIMGKVAKCIGFAIKNRFRHRSKAFPKREHWLDWAKEKYDERLISQIKMVTRVMFLYIPLPMFWALFDQQGSRWTLQATTMSGKIGALEIQPDQMQTVNAILIVIMVPIFDAVLYPLIAKCGFNFTSLKKMAVGMVLASMAFVVAAIVQVEIDKTLPVFPKGNEVQIKVLNIGNNTMNISLPGEMVTLGPMSQTNAFMTFDVNKLTRINISSPGSPVTAVTDDFKQGQRHTLLVWAPNHYQVVKDGLNQKPEKGENGIRFVNTFNELITITMSGKVYANISSYNASTYQFFPSGIKGFTISSTEIPPQCQPNFNTFYLEFGSAYTYIVQRKNDSCPEVKVFEDISANTVNMALQIPQYFLLTCGEVVFSVTGLEFSYSQAPSNMKSVLQAGWLLTVAVGNIIVLIVAGAGQFSKQWAEYILFAALLLVVCVIFAIMARFYTYINPAEIEAQFDEDEKKNRLEKSNPYFMSGANSQKQM
In the case of B2, the Michaelis constant (Km) in series [12] was determined as 860 µM; in [13], 290 µM.

B3: Solute carrier family 15 member 1 (Mus musculus) (protein)
chain: MGMSKSRGCFGYPLSIFFIVVNEFCERFSYYGMRALLVLYFRNFLGWDDNLSTAIYHTFVALCYLTPILGALIADSWLGKFKTIVSLSIVYTIGQAVISVSSINDLTDHDHNGSPDSLPVHVALSMVGLALIALGTGGIKPCVSAFGGDQFEEGQEKQRNRFFSIFYLAINGGSLLSTIITPILRVQQCGIHSQQACYPLAFGVPAALMAVALIVFVLGSGMYKKFQPQGNIMGKVAKCIGFAIKNRFRHRSKAYPKREHWLDWAKEKYDERLISQIKMVTKVMFLYIPLPMFWALFDQQGSRWTLQATTMNGKIGAIEIQPDQMQTVNAILIVIMVPIVDAVVYPLIAKCGFNFTSLKKMTVGMFLASMAFVVAAIVQVEIDKTLPVFPGGNQVQIKVLNIGNNNMTVHFPGNSVTLAQMSQTDTFMTFDIDKLTSINISSSGSPGVTTVAHDFEQGHRHTLLVWNPSQYRVVKDGLNQKPEKGENGIRFVNTLNEMVTIKMSGKVYENVTSHNASGYQFFPSGEKQYTINTTAVAPTCLTDFKSSNLDFGSAYTYVIRRASDGCLEVKEFEDIPPNTVNMALQIPQYFLLTCGEVVFSVTGLEFSYSQAPSNMKSVLQAGWLLTVAVGNIIVLIVAGAGHFPKQWAEYILFASLLLVVCVIFAIMARFYTYINPAEIEAQFDEDEKKKGIGKENPYSSLEPVSQTNM
For B3, the Michaelis constant (Km) came out at 750 µM in series [14] and 300 µM in series [15].
